Results on 31 compounds are retold here after ChEMBL document CHEMBL2021808, “Chemical synthesis and biological evaluation of triazole derivatives as inhibitors of InhA and antituberculosis agents” (Eur J Med Chem, 2012).

Experiment [1] concerns the target T1, Enoyl-[acyl-carrier-protein] reductase [NADH] (Mycobacterium tuberculosis) (UniProt P9WGR1).
T1 sequence (whole entry): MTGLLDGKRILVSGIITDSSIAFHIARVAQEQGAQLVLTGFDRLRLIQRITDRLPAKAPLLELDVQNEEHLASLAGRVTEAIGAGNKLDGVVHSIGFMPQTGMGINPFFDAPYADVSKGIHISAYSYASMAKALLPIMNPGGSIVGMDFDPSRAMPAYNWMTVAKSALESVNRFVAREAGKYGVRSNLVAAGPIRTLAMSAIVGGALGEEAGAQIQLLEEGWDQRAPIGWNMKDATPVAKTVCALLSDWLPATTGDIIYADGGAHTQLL
Briefly: Inhibition of Mycobacterium tuberculosis recombinant InhA expressed in Escherichia coli using trans-2-dodecenoyl-coenzyme-A as substrate at 50 uM. The gist of the method: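 Recombinant InhA was expressed in E. coli and purified. Reactions with DD-CoA substrate, NADH and inhibitor were run in 30 mM PIPES, 150 mM NaCl, pH 6.8, and started by adding InhA (100 nM final). Percent inhibition was calculated from initial velocity against a no-inhibitor control. Run in triplicate.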

Experiment [2] deals with Mycobacterium tuberculosis. Nature of the experiment: Antimycobacterial activity against Mycobacterium tuberculosis H37Rv by two-fold serial dilution method. It counts as functional. The gist of the method: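 A single colony was grown in complete Middlebrook 7H9 at 37 °C to exponential phase (about 10⁸ CFU/mL, OD600 0.8–1.0). Cultures were diluted to about 10⁷ CFU/mL and streaked onto plates with two-fold dilutions of compound. MIC is the minimal inhibitory concentration.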

In brackets after ≈: the same amount, converted by molar mass. Activity calls are given as the source filed them. The rule behind the calls is not given here.

With `CCCCCCCCCCc1cn(CCc2ccc(OC)c(OC)c2)nn1`, the inhibition in experiment [1] was 21%. Also, it took 2 µg/mL (≈ 5.35 µM) to inhibit growth in experiment [2] (MIC). As to `CCCCCCc1cn(Cc2cc(C)cc(C)c2)nn1`, the inhibition in experiment [1] was 19%. Turning to `CCCCCCCCCCCCn1cc(COc2ccccc2)nn1`, in experiment [1], the inhibition is 54%. In experiment [2], this compound registered an MIC of 2 µg/mL (≈ 5.82 µM). As for `CCCCCCCCCCCCn1cc(COc2ccc(Cl)cc2Cl)nn1`, in experiment [1], the inhibition is under 5%. Further, in experiment [2], the MIC is 4 µg/mL (≈ 9.7 µM). The corresponding values for `CCCCCCCCCCc1cn(CCc2ccccc2C)nn1` are 58% and 2 µg/mL (≈ 6.11 µM). The corresponding values for `CCCCCCc1cn(CCc2ccccc2)nn1` are 10% and 10 µg/mL (≈ 38.9 µM). The corresponding values for `CCCCCCCCCCCCc1cn(Cc2ccccc2)nn1` are 52% and over 4 µg/mL. `CCCCCCCCCCCCc1cn(CCc2ccc(OC)c(OC)c2)nn1`: the inhibition entry in experiment [1] was “inactive”. This compound also had an MIC in experiment [2] of 0.25 µg/mL (≈ 0.623 µM). For the compound `CCCCCCCCn1cc(-c2cccc(O)c2)nn1`, in experiment [1], the inhibition result was “inactive”.

`CCCCCCCCc1cn(CCc2ccccc2C)nn1`: in experiment [1], the inhibition came out at 37%. In experiment [2], this compound registered an MIC of 2 µg/mL (≈ 6.68 µM). In experiment [2], `CCCCCCCCCCCCn1cc(CCc2ccccc2)nn1` had an MIC of 0.5 µg/mL (≈ 1.46 µM). For `CCCCCCCCCn1cc(Cc2ccccc2)nn1`, the inhibition in experiment [1] is 75%. For the same compound, the MIC in experiment [2] stood at 25 µg/mL (≈ 87.6 µM). In the same order, the values of `CCCCCCc1cn(Cc2cccc(Cl)c2)nn1` are “inactive” and 4 µg/mL (≈ 14.4 µM). The corresponding values for `CCCCCCCCCCc1cn(Cc2cc(OC)cc(OC)c2)nn1` are 24% and over 4 µg/mL. The corresponding values for `CCCCCCCCCCc1cn(Cc2cccc(Cl)c2)nn1` are 42% and 4 µg/mL (≈ 12 µM). Take `CCCCCCCCCCCCc1cn(Cc2cccc(OC)c2)nn1`: the inhibition in experiment [1] was 46%. In addition, the MIC in experiment [2] came out at 4 µg/mL (≈ 11.2 µM). The corresponding values for `CCCCCCCCCCCCn1cc(Cc2ccccc2)nn1` are 58% and 25 µg/mL (≈ 76.3 µM). The corresponding values for `CCCCCCCCn1cc(-c2cccc(C)c2)nn1` are 33% and over 4 µg/mL.

Take `CCCCCCCCCCc1cn(Cc2cccc(OC)c2)nn1`: the inhibition in experiment [1] is 20%. Also, the MIC in experiment [2] was over 4 µg/mL. Turning to `CCCCCCCCCCCCc1cn(CCc2ccccc2OC)nn1`, the inhibition in experiment [1] is 61%. Moreover, the minimum inhibitory concentration (MIC) in experiment [2] turned out to be 2 µg/mL (≈ 5.38 µM).

Turning to `CCCCCCCCCCc1cnnn1CCc1ccccc1`, in experiment [1], the inhibition worked out at 33%. Also, the MIC in experiment [2] was over 4 µg/mL. As for `CCCCCCCCCCCCn1nncc1CCc1ccccc1`, the inhibition in experiment [1] was 9%. Moreover, the MIC in experiment [2] is over 4 µg/mL. The corresponding values for `CCCCCCCCCCc1cn(CCc2ccccc2OC)nn1` are 48% and 2 µg/mL (≈ 5.82 µM). In the same order, the values of `CCCCCCCCc1cn(Cc2ccccc2)nn1` are 34% and over 4 µg/mL. Turning to `CCCCCCc1cn(Cc2ccccc2)nn1`, the inhibition in experiment [1] came out at 21%. Further, the MIC in experiment [2] stood at 25 µg/mL (≈ 103 µM). `CCCCCCc1cn(Cc2cccc(OC)c2)nn1`: in experiment [1], the inhibition entry is “inactive”. The compound also came in with an MIC in experiment [2] of over 4 µg/mL.

With `CCCCCCCCCCc1cn(Cc2ccccc2)nn1`, the inhibition in experiment [1] was found to be 44%. This compound yielded an MIC in experiment [2] of over 4 µg/mL.

Turning to `CCCCCCCCn1cc(Cc2ccccc2)nn1`, the inhibition in experiment [1] was determined as 73%. This compound also showed an MIC in experiment [2] of 25 µg/mL (≈ 92.1 µM). As to `CCCCCCCCCCCCn1cc(COc2ccc(Cl)cc2OC)nn1`, in experiment [1], the inhibition is 35%. In experiment [2], the MIC was over 4 µg/mL. The corresponding values for `CCCCCCCCCCc1cn(CCc2ccccc2)nn1` are 43% and 4 µg/mL (≈ 12.8 µM). `CCCCCCCCCCCCc1cn(CCc2ccccc2)nn1`: the inhibition in experiment [1] is 67%. The MIC in experiment [2] was determined as 4 µg/mL (≈ 11.7 µM).

Usually inhibition stands for how much of the control response was suppressed. Usually MIC stands for the least concentration at which growth counts as inhibited.
